In ChEMBL document CHEMBL1152542, “Synthesis of pentopyranosyl-containing thiodisaccharides. Inhibitory activity against beta-glycosidases” (Bioorg Med Chem, 2009):
pKi: −log10 of the molar value. Calls of active or inactive are those of the source. The rule behind the calls is not given here.

Legend:
[1] = molecular target: Beta-galactosidase (Escherichia coli) (UniProt Q8VNN2); test: Inhibition of Escherichia coli beta-galactosidase assessed as formation of o-nitrophenol at 0.01 to 0.05 mM after 10 mins by visible absorption spectroscopy
Beta-galactosidase (Escherichia coli), sequence (Q8VNN2 whole entry, looked up): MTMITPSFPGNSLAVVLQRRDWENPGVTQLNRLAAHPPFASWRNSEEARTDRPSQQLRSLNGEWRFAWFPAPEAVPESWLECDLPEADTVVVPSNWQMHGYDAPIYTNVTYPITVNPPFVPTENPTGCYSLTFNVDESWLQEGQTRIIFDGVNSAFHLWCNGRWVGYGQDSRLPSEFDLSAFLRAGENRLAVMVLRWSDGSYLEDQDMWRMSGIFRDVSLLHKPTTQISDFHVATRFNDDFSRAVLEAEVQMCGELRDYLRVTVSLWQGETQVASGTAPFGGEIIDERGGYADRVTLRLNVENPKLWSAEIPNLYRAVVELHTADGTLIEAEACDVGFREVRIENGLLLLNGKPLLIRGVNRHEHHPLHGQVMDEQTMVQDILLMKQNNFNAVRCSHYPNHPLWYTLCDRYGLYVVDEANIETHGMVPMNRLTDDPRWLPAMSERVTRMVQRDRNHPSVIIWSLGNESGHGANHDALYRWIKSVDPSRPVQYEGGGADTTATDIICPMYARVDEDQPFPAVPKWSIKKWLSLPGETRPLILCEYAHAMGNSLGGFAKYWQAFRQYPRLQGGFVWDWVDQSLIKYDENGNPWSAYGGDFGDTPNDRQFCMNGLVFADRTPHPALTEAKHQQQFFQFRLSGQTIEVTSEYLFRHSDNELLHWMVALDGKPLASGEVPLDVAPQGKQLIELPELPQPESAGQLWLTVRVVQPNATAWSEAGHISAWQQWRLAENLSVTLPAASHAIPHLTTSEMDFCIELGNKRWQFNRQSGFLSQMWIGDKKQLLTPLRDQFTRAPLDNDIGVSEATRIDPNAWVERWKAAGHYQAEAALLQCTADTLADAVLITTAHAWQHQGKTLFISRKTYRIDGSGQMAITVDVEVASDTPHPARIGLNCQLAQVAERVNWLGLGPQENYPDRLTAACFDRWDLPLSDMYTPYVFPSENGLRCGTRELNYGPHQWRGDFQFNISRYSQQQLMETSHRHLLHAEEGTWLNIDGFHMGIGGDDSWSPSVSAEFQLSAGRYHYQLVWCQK
In short: (§1)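 E. coli β-galactosidase (0.3 U) was incubated with o-nitrophenyl β-D-galactopyranoside (0.2–5.0 mM) in 100 mM sodium phosphate, pH 7.3, containing 1.2 mM MgCl₂ and 100 mM 2-mercaptoethanol, with or without inhibitor, for 10 min at 37 °C. The reaction was quenched with 0.2 M sodium borate, pH 10.0, and released o-nitrophenol was read at 410 nm.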

Beta-galactosidase = Beta-galactosidase (Escherichia coli, UniProt Q8VNN2); test: Inhibition of Escherichia coli beta-galactosidase by Lineweaver-Burke plot analysis
Beta-galactosidase, sequence (Q8VNN2 whole entry): as the sequence (Q8VNN2 whole entry, looked up) above
In short: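 Kinetics of E. coli β-galactosidase with o-nitrophenyl β-D-galactopyranoside (0.2–5.0 mM) in 100 mM sodium phosphate, pH 7.3, with 1.2 mM MgCl₂ and 100 mM 2-mercaptoethanol, 10 min at 37 °C, borate quench, absorbance at 410 nm. Inhibitor was tested at 0, 0.40, 0.80 and 1.20 mM, and data were analysed by Lineweaver–Burk double-reciprocal plot.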

[2] = molecular target: Beta-galactosidase (Escherichia coli) (UniProt Q8VNN2); test: Inhibition of Escherichia coli beta-galactosidase assessed as formation of o-nitrophenol at 0.4 to 1.2 mM after 10 mins by visible absorption spectroscopy; in short: as §1
[3] = molecular target: T1, Exo-1,4-beta-xylosidase xlnD (Aspergillus niger) (UniProt O00089); test: Inhibition of Aspergillus niger beta-xylosidase at 15 mM after 15 mins by visible absorption spectroscopy
T1 sequence (whole entry): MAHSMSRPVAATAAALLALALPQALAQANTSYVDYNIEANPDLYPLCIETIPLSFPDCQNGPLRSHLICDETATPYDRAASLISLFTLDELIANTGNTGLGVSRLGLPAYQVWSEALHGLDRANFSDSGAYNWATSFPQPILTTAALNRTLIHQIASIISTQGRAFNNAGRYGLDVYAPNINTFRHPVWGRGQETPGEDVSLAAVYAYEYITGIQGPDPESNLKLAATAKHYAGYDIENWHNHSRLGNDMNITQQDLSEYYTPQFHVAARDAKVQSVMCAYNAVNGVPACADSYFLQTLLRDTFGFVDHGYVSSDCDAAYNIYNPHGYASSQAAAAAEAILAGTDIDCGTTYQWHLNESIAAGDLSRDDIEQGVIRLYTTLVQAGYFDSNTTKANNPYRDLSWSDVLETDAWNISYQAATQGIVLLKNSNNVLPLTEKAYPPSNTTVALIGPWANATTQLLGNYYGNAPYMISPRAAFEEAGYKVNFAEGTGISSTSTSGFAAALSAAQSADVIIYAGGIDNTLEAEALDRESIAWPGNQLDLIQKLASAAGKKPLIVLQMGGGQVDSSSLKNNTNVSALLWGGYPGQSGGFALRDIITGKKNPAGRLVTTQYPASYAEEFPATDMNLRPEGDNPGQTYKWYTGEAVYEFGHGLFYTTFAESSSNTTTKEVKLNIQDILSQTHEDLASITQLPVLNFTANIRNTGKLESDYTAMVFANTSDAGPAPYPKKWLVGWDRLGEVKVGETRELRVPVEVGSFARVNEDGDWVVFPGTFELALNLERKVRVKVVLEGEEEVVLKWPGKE
In short: (§2)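 A. niger β-xylosidase (0.04 U) was incubated with p-nitrophenyl β-D-xylopyranoside (0.5–10.0 mM) in 50 mM sodium acetate, pH 5.0, with or without inhibitor (2.0–10.0 or 5.0–15.0 mM) for 15 min at 25 °C. The reaction was stopped with 0.2 M sodium borate, pH 10.0, and absorbance was read at 400 nm.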

Prunus dulcis = test: Inhibition of almond beta-glucosidase at 4 to 6 mM after 15 mins by visible absorption spectroscopy
In short: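 Almond β-glucosidase (2.0 mU) was incubated with p-nitrophenyl β-D-glucopyranoside (0.5–10.0 mM) in 50 mM sodium acetate, pH 5.6, with or without inhibitor (4.0–6.0 mM) for 15 min at 37 °C. The reaction was stopped with sodium borate, pH 10.0, and absorbance was read at 400 nm.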

[4] = molecular target: Beta-galactosidase (Escherichia coli) (UniProt Q8VNN2); test: Inhibition of Escherichia coli beta-galactosidase assessed as formation of o-nitrophenol at 0.6 to 4 mM after 10 mins by visible absorption spectroscopy
[5] = molecular target: T1, Exo-1,4-beta-xylosidase xlnD (Aspergillus niger); test: Inhibition of Aspergillus niger beta-xylosidase at 10 mM after 15 mins by visible absorption spectroscopy; in short: as §2

Question: For `OC[C@H]1O[C@@H](S[C@@H]2CO[C@@H](OCc3ccccc3)[C@@H](O)C2)[C@H](O)[C@@H](O)[C@H]1O`, which Activity [1] is on record?
Answer: Active

Question: And the pKi (Beta-galactosidase)?
Answer: 4.49

Question: Which Activity [2] does the source give for `OC[C@H]1O[C@@H](S[C@@H]2CO[C@@H](OCc3ccccc3)[C@H](O)C2)[C@H](O)[C@@H](O)[C@H]1O` here?
Answer: Active

Question: What about the pKi (Beta-galactosidase) of the same molecule?
Answer: 3.10

Question: `CC(C)O[C@H]1O[C@H](CO)[C@H](S[C@@H]2OC[C@@H](O)[C@H](O)[C@H]2O)C[C@H]1O` was tested. Which inhibition [3] did it give?
Answer: inactive

Question: And the inhibition (Prunus dulcis)?
Answer: inactive

Question: What about the pKi (Beta-galactosidase) of the same molecule?
Answer: 3.80

Question: What about the inhibition [4] of the same molecule?
Answer: inactive

Question: With `CC(C)O[C@H]1O[C@H](CO)[C@H](S[C@@H]2OC[C@@H](O)[C@H](O)[C@H]2O)C[C@@H]1O` as the molecule, how does the inhibition [5] read?
Answer: inactive

Question: And the inhibition (Prunus dulcis)?
Answer: inactive

Question: And the pKi (Beta-galactosidase)?
Answer: 3.92

Question: And the inhibition [4]?
Answer: inactive
